RGS4 act = RGS4 potentiation or activation; actives 0.92% (n = 310,000); B-score at 10 µM; AID 463111; HEK293 M3R/inducible RGS4, carbachol calcium flux Fluo4; stronger effect = lower value;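 active means B-score of the integrated calcium signal more than 4 SD below the library mean, with starting fluorescence not abnormally high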;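 further: negative B-score means reduced calcium response which marks RGS4 activation or potentiation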
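Reagent: ECmax carbachol challenge; Test system: M3R-expressing HEK293 line, RGS4 induced by doxycycline; Schedule: overnight RGS4 induction, 30 min dye load 37 °C, 20 min compound RT; Detection: calcium dye Fluo4 fluorescence; Read-out: Agonist-evoked peak-minus-minimum fluorescence over baseline, integrated ratio, B score.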
MrgX1 agonist = activates human MrgX1 receptor signaling | Q96LB2 | actives 0.44% (n = 310,000) | B-score at 10 µM | MrgX1-HEK293 cells, Fluo-4 calcium fluorescence, agonist mode; stronger effect = higher value;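 active means calcium response B-score plate-corrected fluorescence ratio at least 3 library SD, with starting fluorescence B-score inside 5 SD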
Target sequence (Q96LB2 whole entry, looked up): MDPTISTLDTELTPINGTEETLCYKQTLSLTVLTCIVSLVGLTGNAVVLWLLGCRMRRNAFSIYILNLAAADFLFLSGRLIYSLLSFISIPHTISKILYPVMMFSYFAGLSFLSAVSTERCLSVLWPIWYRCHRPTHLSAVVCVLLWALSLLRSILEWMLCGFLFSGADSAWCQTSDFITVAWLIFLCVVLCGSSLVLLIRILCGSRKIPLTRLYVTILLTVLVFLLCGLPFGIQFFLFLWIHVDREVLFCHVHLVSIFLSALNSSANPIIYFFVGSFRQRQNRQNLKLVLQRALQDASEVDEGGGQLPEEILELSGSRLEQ
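Assay system: stable human MrgX1 HEK293 cell line. Quantity: 15,000 cells per well. Schedule: cells plated overnight, dye loaded 0.5 h 37 °C, 0.5 h room temperature. Detection: Fluo-4 NW calcium-flux fluorescence, kinetic read. Read-out basis: peak-minus-minimum fluorescence over baseline, converted to B scores. Control set: positive and negative control wells on each plate.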
RGS4 inh = human RGS4 inhibition. P49798. HEK293 M3R/RGS4 inducible, Fluo-4 calcium flux; stronger effect = higher value; triggered by carbachol at its EC20. B-score at 10 µM. actives 0.45% (n = 310,000). AID 463165;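 active means B-score, a plate-corrected calcium signal, over three deviations above library mean, with baseline fluorescence within five deviations of library mean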;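 further: RGS4 expression induced by doxycycline in cells with stable M3 receptor; B-score is computed from the integrated fluorescence ratio over baseline after carbachol; higher B-score means a larger calcium signal and so more RGS4 inhibition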
Target sequence (P49798 whole entry, looked up): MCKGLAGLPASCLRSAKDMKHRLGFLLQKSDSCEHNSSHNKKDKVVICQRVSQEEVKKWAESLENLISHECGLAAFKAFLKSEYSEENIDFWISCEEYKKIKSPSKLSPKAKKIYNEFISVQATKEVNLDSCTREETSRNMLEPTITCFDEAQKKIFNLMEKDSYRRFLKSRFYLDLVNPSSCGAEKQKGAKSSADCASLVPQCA
MrgX1 antag = human MrgX1 receptor antagonism, primary screen; B-score at 10 µM; Q96LB2; MRGX1-HEK293 calcium flux, Fluo-4, BAM8-22 antagonism; stronger effect = lower value; actives 1.3% (n = 310,000);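 active means calcium-response B-score plate-corrected more than 3 library SD below zero, starting fluorescence within 5 deviations, no agonist response on first addition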;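 further: peak minus trough fluorescence over baseline after final BAM8-22 challenge near maximal dose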
MrgX1 allo act = allosterically activates human MrgX1 receptor signaling; MrgX1-HEK293, Fluo-4 calcium flux, FDSS; stronger effect = higher value; B-score at 10 µM; actives 0.63% (n = 310,000);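 active means plate-corrected calcium response at least 3 library SD above typical, normal starting fluorescence, not activating the receptor alone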;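 further: compound read alongside a low EC10 to EC30 dose of BAM8-22 agonist; peak minus trough fluorescence over baseline measured at the second addition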
MrgX1 ag reconf = reconfirmed activator of human MrgX1 receptor signaling | shares compounds with MrgX1 agonist | MrgX1-HEK293, Fluo-4 calcium fluorescence, FDSS | activation, % at 10 µM | actives 78% (n = 600);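 active means calcium signal rise, corrected for plate position, at least 3 library SD high, with starting brightness within 5 such deviations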
MrgX1 allo conf = human MrgX1 positive allosteric modulation, re-confirmation. shares compounds with MrgX1 allo act. MrgX1-HEK293, Fluo-4 calcium fluorescence, FDSS. activation (ratio percentage), % at 10 µM. actives 13% (n = 1,200);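 active means ratio at least 3 SD above the weak peptide control, stable starting fluorescence, no direct agonism earlier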;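 further: compound followed by low BAM8-22 agonist challenge near EC20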
MrgX1 antag conf = confirmation of human MrgX1 receptor antagonists. shares compounds with MrgX1 antag. MrgX1-HEK293, BAM8-22 calcium flux, Fluo-4; stronger effect = lower value. remaining BAM8-22 calcium response % of control (stronger effect = lower value), % at 10 µM. actives 19% (n = 2,300). AID 602420;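 active means remaining agonist calcium response no higher than 100% minus 3 SD of agonist-only control wells, with starting fluorescence near control levels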;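 further: agonist BAM8-22 given at a near maximal EC90 to ECmax level; peak minus minimum fluorescence divided by baseline after agonist addition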
HEK293 Ca flux = activity in parental HEK293 cells lacking MrgX1; shares compounds with MrgX1 antag; Fluo-4 calcium fluorescence, FDSS; fluorescence ratio F(max-min)/F0 at 10 µM; actives 2% (n = 4,000);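 active means duplicate-averaged calcium fluorescence ratio at least three times the standard deviation of buffer wells, a nonspecific response in parental cells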
HEK293 Ca counter = counter-screen for MrgX1 allosteric activators: effect in parental HEK293 cells | fluorescence ratio F(max-min)/F0 at 10 µM | AID 624114 | shares compounds with MrgX1 antag | actives 0.4% (n = 4,000) | parental HEK293 calcium flux, Fluo-4 fluorescence ratio; stronger effect = higher value;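 active means calcium fluorescence ratio, averaged over duplicates, at least 3 SD of the buffer-well ratio, meaning a nonspecific response in receptor-free cells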;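 further: untransfected parental HEK293 lacking MrgX1 used as counterscreen for MrgX1 allosteric activators; fluorescence change taken during the second addition on a kinetic imager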
HEK293 Ca cntr2 = counter-screen for MrgX1 activators: effect in parental HEK293 cells; AID 624115; actives 8.7% (n = 4,000); Fluo-4 calcium fluorescence (FDSS); stronger effect = higher value; fluorescence ratio F(max-min)/F0 at 10 µM; shares compounds with MrgX1 antag;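 active means calcium fluorescence ratio at least three times the spread of buffer wells, meaning a non-specific response in parental cells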
The depositor's hits bear a star; i = inactive; / = not tested or not shown. An excerpt weighted towards active compounds, which were near 3.5% of everything screened.

SMILES	RGS4 act	MrgX1 agonist	RGS4 inh	MrgX1 antag	MrgX1 allo act	MrgX1 antag conf	HEK293 Ca flux	HEK293 Ca counter	HEK293 Ca cntr2	others
COc1ccccc1N1CCN(Cc2ccccc2F)CC1	i	i	i	i	i	/	/	/	/
COC(=O)c1ccc(NC(=O)CSc2nc3ccc(N4C(=O)C5C6C=CC(C6)C5C4=O)cc3s2)cc1 (configuration not stated)	i	i	i	-7.4*	i	55%*	i	i	i
CNCCc1nc(N)n[nH]1	i	i	i	i	i	/	/	/	/
CCc1nc2ccccc2c(=O)n1-c1ccccc1[N+](=O)[O-]	i	i	i	i	i	/	/	/	/
CC(C)(C)c1ccc(O)c(N=Cc2c(O)ccc3ccccc23)c1	i	56*	i	i	i	/	i	i	46*	MrgX1 ag reconf=115%*
Cc1ccc(-n2c(C)nc3ccccc3c2=O)cc1C	i	i	i	i	7.7*	/	i	i	i	MrgX1 allo conf=13%*
NC1=Nc2ccccc2Oc2ccccc21	i	55*	i	i	i	/	i	i	i	MrgX1 ag reconf=226%*
CC(C)Sc1nnc(OC(=O)N(C)C)n1-c1ccccc1	i	i	i	i	i	/	/	/	/
C[C@H]1OC[C@@H](C[N+](C)(C)C)O1	i	112*	i	i	i	/	i	i	107*	MrgX1 ag reconf=550%*
COc1nc2ccccc2c(=O)n1-c1ccc(C)cc1	i	i	i	i	18*	/	i	i	i	MrgX1 allo conf=i
Cc1ccc(S(=O)(=O)NP(=O)(Oc2ccccc2)Oc2ccccc2)cc1	i	i	i	i	i	/	/	/	/
CC1(C)CN=C(NCc2ccccc2)S1	i	i	i	i	6.4*	/	i	i	i	MrgX1 allo conf=i
COc1nc2ccccc2c(=O)n1-c1ccc(Cl)cc1	i	i	i	i	12*	/	i	i	i	MrgX1 allo conf=i
CCOC(=O)C1CCN(/C=C2/C(=O)NC(=S)N(c3ccccc3F)C2=O)CC1	i	i	i	i	i	/	/	/	/
CCCC1=C(C(=O)OCC)C2(C(=O)Nc3ccccc32)C(C#N)=C(N)O1 (configuration not stated)	i	i	i	-4.6*	i	i	i	i	i
COc1ccc(C(=O)Oc2cccc3cccnc23)cc1S(=O)(=O)N1CCOCC1	i	i	i	-6*	i	i	i	i	i
O=C1CC(C(=O)N2CCC3(CC2)OCCO3)CN1CCc1ccccc1 (configuration not stated)	i	i	i	i	i	/	/	/	/
CCN1C(=O)CC(c2cccnc2)=Nc2ccccc21	i	i	i	i	6.4*	/	i	i	i	MrgX1 allo conf=i
CC/C(=N\NC(=O)Nc1ccccc1)c1c(O)n(Cc2ccccc2)c(=O)[nH]c1=O	i	i	i	i	i	/	/	/	/
Cc1nc2cc([N+](=O)[O-])ccc2c(=O)n1-c1ccccc1[N+](=O)[O-]	i	i	i	i	i	/	/	/	/
Cc1c(C=O)c2ccccc2n1Cc1ccccc1F	i	i	i	-11*	i	i	i	i	i
CC1(C)CSC(=NCc2ccccc2)N1	i	164*	i	i	i	/	i	i	129*	MrgX1 ag reconf=677%*
CCCCCn1c(=O)c(C(=O)NC(C)c2ccccc2)c(O)c2ccccc21 (configuration not stated)	i	i	i	-4.8*	i	i	i	i	i
COc1ccc(Cn2c(O)c(C=NCCN3CCOCC3)c(=O)[nH]c2=O)cc1	i	i	i	i	i	/	/	/	/
Fc1ccccc1CCNCc1ccccc1	i	i	i	i	i	/	/	/	/
SMILES	RGS4 act	MrgX1 agonist	RGS4 inh	MrgX1 antag	MrgX1 allo act	MrgX1 antag conf	HEK293 Ca flux	HEK293 Ca counter	HEK293 Ca cntr2	others
CCOC(=O)C(O)(c1ccc(NC(=S)NC(=O)c2ccc(Cl)cc2Cl)c(C)c1)C(F)(F)F (configuration not stated)	i	i	i	-4.7*	i	i	i	i	i
O=C(O)C1CN2CCC1CC2 (configuration not stated)	i	i	i	-8*	i	i	i	i	i
N=C1C(c2ccccc2)=C(O)CN1Cc1ccco1	i	i	i	-5.7*	i	i	i	i	i
CCCCOc1nc2ccccc2c(=O)n1-c1ccccc1	i	i	i	i	9.2*	/	i	i	48*	MrgX1 allo conf=i
CCOc1cc2c(cc1OCC)-n1cccc1C(c1ccc(OC)c(O)c1)NC2 (configuration not stated)	i	i	i	i	i	/	/	/	/
COc1cc(C)cc2oc(=O)c(CC(=O)N3C[C@H]4C[C@@H](C3)c3cccc(=O)n3C4)c(C)c12	i	i	i	i	i	/	/	/	/
O=C(c1ccc(Cl)cc1)C1CCCN(Cc2cccc3ncccc23)C1 (configuration not stated)	i	i	i	i	i	/	/	/	/
COC(=O)C(O)(c1ccc(NC(=S)NC(=O)c2ccc(Cl)cc2Cl)c(C)c1)C(F)(F)F (configuration not stated)	i	i	i	i	i	/	/	/	/
COC(=O)C1=C(c2ccc(S(C)(=O)=O)cc2)C[C@@H]2CC[C@H]1N2C(=O)NCC1CC1	i	i	i	-9.4*	i	i	i	i	i
CCCc1nc2ccccc2c(=O)n1-c1ccc(OC)cc1	i	i	i	i	i	/	/	/	/

Screening data from PubChem BioAssay.
